Experimental data collected from several papers.
Protocols differ between the studies behind these lines.
JAK2 JH1: Tyrosine-protein kinase JAK2, JH1 (JAK2, Homo sapiens, UniProt O60674)
JAK2: Tyrosine-protein kinase JAK2 (JAK2, Homo sapiens, UniProt O60674)

Structure (SMILES) | target | assay | conditions | endpoint | result
CCCS(=O)(=O)Nc1ccc(F)c(C(=O)c2c[nH]c3ncc(-c4ccc(Cl)cc4)cc23)c1F | JAK2 JH1 | enzyme activity, inhibitor | 1 µM | inhibition | < 10%
Nc1nc(Nc2ccc(S(N)(=O)=O)cc2)nn1C(=O)c1c(F)cccc1F | JAK2 | cell-free assay | 0.5 µM | remaining signal | 19.2%
O=C(NCCCNc1nc(Nc2cccc(NC(=O)N3CCCC3)c2)ncc1C1CC1)C1CCC1 | JAK2 | enzyme activity, inhibitor, radiometric | 1 µM | remaining activity | 68%
CCOc1cc(-c2nncn2C)ccc1Nc1ncc2cc(C)nc(NCC(C)(C)C)c2n1 | JAK2 | enzyme activity, inhibitor, FRET | 1 µM | inhibition | < 15%
Cc1sc(C(=O)NC2COC2)cc1-n1cc(NC(=O)Nc2c(F)cccc2Cl)cn1 | JAK2 | enzyme activity, inhibitor | 10 µM | remaining activity | 95%
COc1cc2ncnc(Nc3ccc(Oc4ccccc4)cc3C)c2cc1OC | Tyrosine-protein kinase JAK2, JH1 (JAK2, Homo sapiens, UniProt O60674, V617F) | enzyme activity, inhibitor | 1 µM | inhibition | -11%
O=C1Nc2ccc(Cl)cc2C1=Cc1cc(Cl)c(O)c(Cl)c1 | JAK2 | cell-free assay | 0.5 µM | remaining signal | 91.1%
Cc1nn(CC(F)(F)F)cc1Nc1ncc(C2CC2)c(NCCc2c[nH]cn2)n1 | JAK2 | enzyme activity, inhibitor, radiometric | 1 µM | remaining activity | 123%
NS(=O)(=O)c1cc(NC(=O)C2(c3ccccc3Cl)CC2)ccc1Oc1cccc(Cl)c1 | JAK2 JH1 | cell-free assay, competition with immobilised ligand | 1 µM | remaining binding | 100%
Cc1ccc(NC(=O)c2ccc(CN3CCN(C)CC3)cc2)cc1Nc1nc(-c2cccnc2)cs1 | JAK2 | cell-free assay | 0.5 µM | remaining signal | 96.3%
CN([C@@H]1CCc2c(CC(=O)O)c3cc(S(C)(=O)=O)ccc3n2C1)S(=O)(=O)c1ccc(F)cc1 | JAK2 JH1 | cell-free assay, competition with immobilised ligand | 1 µM | remaining binding | 100%
CC(C)c1ccc(NC(=O)c2cccs2)c(-c2nc3ccccc3[nH]c2=O)c1 | JAK2 | enzyme activity, inhibitor | 1 µM | activity vs control | 123%
Cc1nn(CC(F)(F)F)cc1Nc1ncc(Br)c(NCCCNC(=O)C2CCC2)n1 | JAK2 | enzyme activity, inhibitor, radiometric | 1 µM | remaining activity | 67%
CS(=O)(=O)c1cc(C2(NC(=O)c3cncc4c3cnn4-c3ccc(F)cc3)CC2)ccn1 | JAK2 JH1 | cell-free assay, competition with immobilised ligand | 1 µM | remaining binding | 100%
FC(F)c1nc2ccccc2n1-c1nc(N2CCOCC2)nc(N2CCOCC2)n1 | JAK2 | enzyme activity, inhibitor | 10 µM | remaining activity | 79%
CCS(=O)(=O)c1cc2cc(C[C@@](O)(CC(C)(C)c3ccc(F)cc3C(N)=O)C(F)(F)F)[nH]c2cn1 | JAK2 JH1 | cell-free assay, competition with immobilised ligand | 1 µM | remaining binding | 100%
O=C(CSc1nc2nccnc2c(=O)n1CCc1ccccc1)Nc1nccs1 | JAK2 | enzyme activity, inhibitor | 10 µM | inhibition | -4%

Structure (SMILES) | target | assay | conditions | endpoint | result
Cc1nn(CC(F)(F)F)cc1Nc1ncc(Br)c(NCCc2cnc[nH]2)n1 | JAK2 | enzyme activity, inhibitor, radiometric | 1 µM | remaining activity | 106%
Cc1ccc(Nc2nccc(N(C)c3ccc4c(C)n(C)nc4c3)n2)cc1S(N)(=O)=O | JAK2 | enzyme activity, inhibitor | 10 µM | inhibition | 36%
O=C(NCCCNc1nc(Nc2cccc(NC(=O)N3CCCC3)c2)ncc1Br)C1CCC1 | JAK2 | enzyme activity, inhibitor, radiometric | 1 µM | remaining activity | 10%
CC(=O)Nc1c(C(C)=O)c(=O)n(C)c2nc(-c3ccc(Cl)cc3Cl)c(-c3ccc(Cl)cc3)cc12 | JAK2 JH1 | cell-free assay, competition with immobilised ligand | 1 µM | remaining binding | 100%
COc1cc(Nc2cnc(C#N)c(O[C@H](C)CN(C)C)n2)ncc1-c1cnn(C)c1 | JAK2 | enzyme activity, inhibitor, radiometric | 1 µM | remaining activity | 71%
CC(=O)N1CCC(c2ccc(C(=O)NC(=N)N)cc2C(F)(F)F)CC1 | JAK2 JH1 | cell-free assay, competition with immobilised ligand | 1 µM | remaining binding | 100%
C[C@H]1CCN(c2nccc(-c3cnn4ncccc34)n2)C1 | JAK2 JH1 | cell-free assay | 1 µM | remaining signal | 70%
Cc1nc(N2CC[C@@H](O)C2)ncc1-c1cc(C(F)(F)F)cc2[nH]ncc12 | JAK2 JH1 | binding, competition with immobilised ligand | 1 µM | remaining binding | 61%
CC/C(=N\NC(=O)NCc1cccc(O)c1)c1ccc(O)c(C)c1O | JAK2 | enzyme activity, inhibitor | 0.1 µM | inhibition | 1%
Cc1nn(CC(F)(F)F)cc1Nc1ncc(C2CC2)c(NCc2ccc(S(N)(=O)=O)cc2)n1 | JAK2 | enzyme activity, inhibitor, radiometric | 1 µM | remaining activity | 100%
FC(F)(F)Oc1cccc(-c2cnc3ccc(-c4ccncc4)nn23)c1 | JAK2 | enzyme activity, inhibitor, radiometric | 1 µM | activity vs control | 74%
C=CC(=O)Nc1cc(Nc2nccc(Nc3cc(Cl)c(F)cc3C(C)(C)O)n2)c(OC)cc1N1CC[C@@H](N(C)C)C1 | JAK2 | enzyme activity, inhibitor | 1 µM | inhibition | 2%
O=C1CCc2cc(Nc3cc(OC4CCOCC4)c([N+](=O)[O-])cc3Cl)ccc2N1 | JAK2 JH1 | cell-free assay, competition with immobilised ligand | 1 µM | remaining binding | 100%
CN(c1nccc(-c2cnn3ncccc23)n1)C1CC1 | JAK2 JH1 | cell-free assay | 1 µM | remaining signal | 100%
COc1cc2ncnc(Nc3ccc(Oc4ccccc4)c(C)c3C)c2cc1OC | JAK2 JH1 | enzyme activity, inhibitor | 1 µM | inhibition | -2%
Cc1nn(CC(F)(F)F)cc1Nc1nccc(NCCCNC(=O)C2CCC2)n1 | JAK2 | enzyme activity, inhibitor, radiometric | 1 µM | remaining activity | 114%
O=C1NC(=O)c2cc(Nc3ccc(F)cc3)c(Nc3ccc(F)cc3)cc21 | JAK2 | cell-free assay | 0.5 µM | remaining signal | 94.6%
